Measured values taken from ChEMBL document CHEMBL1121875, “Retinoic acid analogues with ring modifications. Synthesis and pharmacological activity” (J Med Chem, 1981).

biological target: T1, Ornithine decarboxylase (Mus musculus) (UniProt P00860); assay: (§1) Percent inhibition of TPA-induced ornithine decarboxylase activity; type: functional; settings: tested as the 2H-labelled form; concentration not given here
T1 sequence (whole entry): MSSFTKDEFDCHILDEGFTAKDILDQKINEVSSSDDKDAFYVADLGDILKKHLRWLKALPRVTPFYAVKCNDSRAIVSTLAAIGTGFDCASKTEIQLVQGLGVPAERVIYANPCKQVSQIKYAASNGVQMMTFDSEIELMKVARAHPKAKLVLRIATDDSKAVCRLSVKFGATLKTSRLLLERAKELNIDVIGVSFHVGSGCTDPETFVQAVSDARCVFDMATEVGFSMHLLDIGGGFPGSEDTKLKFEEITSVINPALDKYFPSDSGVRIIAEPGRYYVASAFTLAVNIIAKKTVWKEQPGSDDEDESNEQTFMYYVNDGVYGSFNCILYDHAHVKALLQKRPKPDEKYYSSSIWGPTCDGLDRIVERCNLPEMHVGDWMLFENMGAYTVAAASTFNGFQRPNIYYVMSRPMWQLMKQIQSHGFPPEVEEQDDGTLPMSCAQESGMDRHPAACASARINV
Method in brief: (§2)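 Mouse epidermal ODC was induced by topical TPA on the back skin, with each retinoid applied topically to the back at 1.7 or 17 nmol. Each treatment used 3–6 groups of 3–4 mice. Epidermal ODC activity was measured by a previously described method and reported as % inhibition versus TPA-only controls (mean ± SE).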

Work on CC1=C(/C=C/C(C)=C/C=C/C(C)=C/C(=O)O)C(C)(C)CCC1 yielded an inhibition of 90%.

biological target: T1, Ornithine decarboxylase (Mus musculus); assay: as §1; type: functional; set-up: concentration or dose not given beside the values; settings: concentration not given here; method in brief: as §2

In order of falling inhibition:
1. CC1=C(/C=C/C(C)=C/C=C/C(C)=C\C(=O)O)C(C)(C)CCC1  96%
2. CC1=C(/C=C/C(C)=C/C=C/C(C)=C/C(=O)O)C(C)(C)CCC1  92%
3. CCOC(=O)c1ccc(/C=C(C)/C=C/C23OC2(C)CCCC3(C)C)cc1 (stereo not drawn)  80%
4. CCOC(=O)c1ccc(/C=C(C)/C=C/C23CC2(C)CCCC3(C)C)cc1 (stereo not drawn)  80%
5. CCOC(=O)c1ccc(/C=C(C)/C=C/C2=C(C)CCCC2(C)C)cc1  80%
6. CCOC(=O)/C=C(C)/C=C/C=C(C)/C=C/C1=C(C)C2(CCC1(C)C)CC2  72%
7. CCOC(=O)/C=C(C)/C=C/C=C(C)/C=C/C12CC1(C)CCCC2(C)C (stereo not drawn)  70%
8. CCOC(=O)\C=C(C)/C=C/C=C(C)/C=C/C1=C(C)C2(CCC1(C)C)CC2  67%
9. CCOC(=O)/C=C(C)/C=C/C=C(C)/C=C/C1CC2CCC1C2 (stereo not drawn)  64%
10. CCOC(=O)/C=C(C)/C=C/C=C(C)/C=C/C1=CC2CCC1C2 (stereo not drawn)  54%
11. CCOC(=O)\C=C(C)/C=C/C=C(C)/C=C/C12CC1(C)CCCC2(C)C (stereo not drawn)  45%

same assay, conditions: tested as the 2H-labelled form, concentration not given here

Compound CC1=C(/C=C/C(C)=C/C=C/C(C)=C/C(=O)O)C(C)(C)CCC1 has an inhibition of 90%.
